# Bioassay records (PubChem BioAssay)
# CCR6 antagonist = CCR6 (human) receptor antagonism; 340,000 tested, 0.49% active; CHO-K1 CCR6 PathHunter beta-arrestin, luminescence, CCL20-stimulated; P51684; inhibition, % at 20 µM;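 active means compounds whose inhibition of the agonist-driven luminescence signal at 20 µM reaches about 50%, limit read from the data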;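 further: cells stimulated with CCL20 at 14 nM final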
# APJ antagonist = blocks the human apelin receptor APJ; CHO-K1 APJ beta-arrestin complementation, luminescence; inhibition, % at 20 µM; 330,000 tested, 0.32% active; AID 2521;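 active means inhibition above about 40% at 20 µM, limit read from the data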;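 further: cells challenged with 10 nM apelin-13 agonist together with compound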
# CXCR6 inh = blocks human CXCR6 beta-arrestin recruitment; CHO-K1 PathHunter CXCR6 beta-arrestin, luminescence; inhibition, % at 20 µM; 360,000 tested, 0.36% active; AID 602244; in the data active means inhibition above about 34%, passing the limit was not always enough;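 further: antagonist mode with CXCL16 agonist at 10 nM final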
# HTR2A ag = agonists of mouse serotonin 5-HT2A receptor (HTR2A); activation, % at 7.6 µM; CHO-K1 mHTR2A beta-arrestin complementation, luminescence; percent of 30 µM serotonin response; 360,000 tested, 0.66% active; P35363;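 active means activation above a run cutoff, the mean activation of all tested compounds plus 3 SD, cut at about 14% in these data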
# Target sequence (P35363 whole entry, looked up): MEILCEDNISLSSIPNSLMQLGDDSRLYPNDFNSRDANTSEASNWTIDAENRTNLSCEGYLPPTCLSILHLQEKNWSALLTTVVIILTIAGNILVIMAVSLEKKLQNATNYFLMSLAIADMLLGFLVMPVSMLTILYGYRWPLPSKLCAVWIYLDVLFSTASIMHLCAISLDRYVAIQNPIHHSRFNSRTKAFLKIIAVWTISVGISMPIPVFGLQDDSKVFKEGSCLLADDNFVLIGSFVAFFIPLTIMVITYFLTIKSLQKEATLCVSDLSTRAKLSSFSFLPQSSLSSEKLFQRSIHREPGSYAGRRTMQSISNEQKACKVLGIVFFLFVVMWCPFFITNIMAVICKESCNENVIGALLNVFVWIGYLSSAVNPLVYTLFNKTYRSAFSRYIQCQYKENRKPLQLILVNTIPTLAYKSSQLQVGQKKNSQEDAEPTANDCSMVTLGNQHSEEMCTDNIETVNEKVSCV
# APJ agonist = agonists of human APJ apelin receptor | 330,000 tested, 0.11% active | activation, % at 20 µM | AID 2520 | CHO-K1 APJ PathHunter beta-arrestin, luminescence; 0% DMSO wells, 100% apelin;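 active means activation more than six SD over the plate average, tested at 20 µM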
#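 Incubation: overnight seeding, 90 min compound at 25 °C, 1 h detection; test system: PathHunter CHO-K1 APJ (AGTRL-1) beta-arrestin reporter cells; amount: 1000 cells/well; doses: one dose, 20 µM compound, 1% DMSO; measured by: beta-gal luminescence; measure: agonist-driven arrestin binding to APJ; benchmarks: negative DMSO alone, positive Apelin-13 at 10 nM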
# EBI2 antag = blocks human EBI2 receptor beta-arrestin signaling; 360,000 tested, 0.81% active; P32249; EBI2 beta-arrestin recruitment, luminescence, 7a,25-OHC stimulated; inhibition, % at 5 µM; in the data active means inhibition above about 38%;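 further: enzyme fragment complementation signal reports receptor beta-arrestin coupling in cells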
# CXCR6 antag conf = CXCR6 antagonism confirmation, single concentration; AID 602409; inhibition, % at 20 µM; shares compounds with CXCR6 inh; CHO-K1 CXCR6 PathHunter beta-arrestin, luminescence; 700 tested, 65% active;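 active means mean inhibition over four retests above 40%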;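 further: receptor stimulated with 10 nM CXCL16 agonist; beta-galactosidase fragment complementation upon beta-arrestin recruitment to receptor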
# Numbers stand for hits; - = inactive; . = not tested or not shown. Most compounds without a hit are left out; they make up all but 2.1% or so of the library.
SMILES,CCR6 antagonist,APJ antagonist,CXCR6 inh,HTR2A ag,APJ agonist,EBI2 antag,CXCR6 antag conf
C[C@@H]1CC=C[C@@H]2[C@H]1C(=O)N(Cc1ccccc1)[C@H]2c1ccccc1Br,-,.,35.1,-,.,-,-
Cc1cc(C)c(OCC(=O)Nc2nc(-c3ccccn3)cs2)c(C)c1,.,-,51.6,-,-,-,-
O=C(NC(=S)N(CCc1ccccc1)CCc1ccccc1)c1ccco1,.,-,39,-,-,-,50
Cc1c(CCCl)c(Cl)n2c(nc3ccccc32)c1C#N,63,.,44,-,.,67,-
N#C/C(=C/c1ccc(-c2ccc([N+](=O)[O-])cc2)o1)C(=O)Nc1nc(-c2cccs2)cs1,68,.,48,-,.,-,44
CCCCc1ccc(-n2nnnc2SCC(=O)Nc2cc(OC)c([N+](=O)[O-])cc2C)cc1,-,-,74.9,-,-,-,-
Fc1ccccc1NC(=S)NNc1ncc(C(F)(F)F)cc1Cl,68,-,50,-,-,-,-
O=C(NN=Cc1cc(Cl)ccc1[N+](=O)[O-])c1cccc2ccccc12,-,.,-,-,.,-,.
C=CCNC(=S)NNC(=O)COc1ccc(Cl)cc1Cl,-,-,-,-,-,-,.
Cc1cc(C)cc(NC(=O)c2cccnc2)c1,-,-,40.5,-,-,-,-
Cc1cccc(C(=O)Nc2ccc(C(=O)/C=C/c3cccnc3)cc2)c1,-,.,35.6,-,.,-,43.6
O=C(Nc1ccc(Br)cc1)C1CCN(C(=O)c2ccc(F)cc2)CC1,-,-,-,-,-,-,.
Cc1ccc(C(=O)NC(=S)Nc2ccc(NC(=O)c3cccs3)cc2)cc1[N+](=O)[O-],50,-,28,-,-,-,-
CC1(C)Cc2ccccc2C(NNC(=O)c2ccccn2)=N1,-,-,45.4,-,-,-,40.9
CC(CCc1ccccc1)NC(=O)COC(=O)c1ccc([N+](=O)[O-])cc1 (stereo not given),-,-,-,-,-,-,.
COc1ccc(N(CC(=O)NC2CCCC2)S(=O)(=O)c2c(C)[nH]c(=O)[nH]c2=O)cc1,-,-,35,-,-,-,-
CCn1cc(CN2CCC(n3nccc3NC(=O)c3ccccc3C)CC2)cn1,-,-,-,-,-,-,.
Cc1cc(C)nc(SCc2cc(=O)c(OC(=O)c3ccc(S(=O)(=O)N(C)C)cc3)co2)n1,-,-,-,-,-,-,.
FC(F)(F)c1cnc(NNC(=S)Nc2ccccc2)c(Cl)c1,.,.,73,-,.,-,74
O=[N+]([O-])c1ccc(-c2cn(-c3ccccc3)c(=S)[nH]2)cc1,-,-,-,-,-,-,.
COc1ccc(C[C@@H]2OC3(C=CC(=O)C=C3)O[C@H]2Cc2ccc(OC)cc2)cc1,107,.,83,-,.,88,84
CCCCC(=O)NC(=S)NNC(=O)c1ccc(OC)cc1,69,-,46,-,-,-,48
O=C1CC(Sc2nnnn2-c2ccccc2)C(=O)N1c1cccc(Cl)c1 (stereo not given),.,-,94.0,-,-,-,59.2
CCOC(=O)C1(C)CCN1C(=O)c1cccc(OC(F)(F)F)c1 (stereo not given),.,.,-,-,.,-,.
COc1cccc(-c2cc(C(=O)N3CCOCC3)no2)c1,-,-,-,-,-,-,.
SMILES,CCR6 antagonist,APJ antagonist,CXCR6 inh,HTR2A ag,APJ agonist,EBI2 antag,CXCR6 antag conf
Cc1[nH]n2c(=O)cc(-c3ccc([N+](=O)[O-])cc3)nc2c1-c1ccccc1,.,-,58.7,-,-,-,52.2
CCOC(=O)C1=C(O)/C(=C/c2ccc(OCC(=O)O)c(OCC)c2)SC1=Nc1ccc(OC)cc1,-,-,-,-,-,-,.
CCN(CC)CCC(c1ccc(N(C)C)cc1)c1c(OC)cc(OC)c2ccc(=O)oc12 (stereo not given),-,-,-,-,-,-,.
CC(C(Sc1ccccc1N)c1ccccc1)[N+](=O)[O-] (stereo not given),-,-,29.5,-,-,-,-
Cc1ccc(NC(=S)N/N=C/c2ccc([N+](=O)[O-])s2)cc1,72,-,52,-,-,50,72
C=C1CC(COc2cc(=O)oc3ccccc23)(c2ccccc2)OC1=O (stereo not given),100.3,.,88.9,-,.,52.0,89.6
